Assay results collected from several papers.
Lines come from different studies, so protocols differ. ≈ marks a conversion by molar mass, not a printed value.
Organism: Pseudomonas aeruginosa

| SMILES | test | system | setting | quantity | result |
| --- | --- | --- | --- | --- | --- |
| COc1cc(C#CC(=O)c2ccccc2Cl)ccc1O | microbial growth, absorbance |  | 10 µM, 24 h | activity vs control | 98% |
| CN[C@H](CC(C)C)C(=O)N[C@H]1C(=O)N[C@@H](CC(N)=O)C(=O)N[C@H]2C(=O)N[C@H]3C(=O)N[C@H](C(=O)N[C@H](C(=O)O)c4cc(O)cc(O)c4-c4cc3ccc4O)[C@H](O)c3ccc(c(Cl)c3)Oc3cc2cc(c3O[C@@H]2O[C@H](CO)[C@@H](O)[C@H](O)[C@H]2O[C@H]2C[C@](C)(N)[C@H](O)[C@H](C)O2)Oc2ccc(cc2Cl)[C@H]1O | microbial killing | ATCC47085 |  | MBC | 1000 µg/mL (≈ 690 µM) |
| COc1cc(C#CC(=O)CC(C)C)ccc1O | microbial growth, absorbance |  | 100 µM, 24 h | activity vs control | 87% |
| CC(C)(C)OC(=O)N[C@H]1CCN(c2cc(C(=O)NCC(=O)O)ccc2NC(=O)c2cc(Br)c(Br)[nH]2)C1 | microbial growth, broth dilution | ATCC27853 |  | MIC | > 32 µg/mL |
| COc1cc(C=Nc2ccccc2Br)ccc1O | microbial growth, disc diffusion |  | 2000 µg/mL, 24 h | inhibition zone | 14.2 mm |
| CC1CCC(C(C)C)C(OC(=O)C=Cc2ccc(O)c(O)c2)C1 (stereo not drawn) | microbial growth, broth dilution | ATCC27853 |  | MIC | 2 µg/mL (≈ 6.28 µM) |
| Cc1[nH]c(C(=O)Nc2ccc(-c3n[nH]c(=O)o3)cc2N2CCC[C@H](N)C2)c(Cl)c1Cl.Cl | microbial growth, broth dilution | ATCC27853 |  | MIC | 16 µg/mL |
| COc1cccc(C(=O)C#Cc2ccc(O)c(OC)c2)c1 | microbial growth, absorbance |  | 10 µM, 24 h | activity vs control | 87% |
| Cc1[nH]c(C(=O)Nc2ccc(C(=O)NCc3n[nH]c(=O)o3)cc2N2CCN(C(=O)OC(C)(C)C)CC2)c(Cl)c1Cl | microbial growth, broth dilution | ATCC27853 |  | MIC | > 32 µg/mL |
| COc1cc(C#CC(=O)c2ccc(C(F)(F)F)cc2)ccc1O | microbial growth, absorbance |  | 10 µM, 24 h | activity vs control | 102% |
| C[C@@H](O)[C@H]1C(=O)N2C(C(=O)O)=C(SCCN=CN)C[C@H]12 | microbial growth, disc diffusion |  | 2000 µg/mL, 24 h | inhibition zone | 17 mm |
| Cc1[nH]c(C(=O)Nc2ccc(C(=O)NCC(=O)O)cc2N2CCNCC2)c(Cl)c1Cl.Cl | microbial growth, broth dilution | ATCC27853 |  | MIC | > 32 µg/mL |
| Cc1ccccc1NC(=O)C=Cc1ccc(O)c(O)c1 | microbial growth, broth dilution | ATCC27853 |  | MIC | 8 µg/mL (≈ 29.7 µM) |
| Cc1[nH]c(C(=O)Nc2ccc(C(=O)NCC(=O)O)cc2N2CC[C@H](N)C2)c(Cl)c1Cl.Cl | microbial growth, broth dilution | ATCC27853 |  | MIC | > 32 µg/mL |
| O=C(C=Cc1ccc(O)c(O)c1)Oc1cccc2cccnc12 | microbial growth, broth dilution | ATCC27853 |  | MIC | 4 µg/mL (≈ 13 µM) |
| C[C@@H](O)[C@H]1C(=O)N2C(C(=O)O)=C(S[C@@H]3CN[C@H](C(=O)N(C)C)C3)[C@H](C)[C@H]12 | microbial growth, broth dilution | ATCC27853 | 20 h | MIC | < 0.5 µg/mL |
| COc1cc(C=Nc2ccc(Cl)cc2Cl)ccc1O | microbial growth, disc diffusion |  | 2000 µg/mL, 24 h | inhibition zone | 14.4 mm |
| COc1cc(C#C[C@H](O)CC(C)C)ccc1O | microbial growth, absorbance |  | 100 µM, 24 h | activity vs control | 98% |
